Measurements published in ChEMBL document CHEMBL3098082, “Design, synthesis, molecular docking and 3D-QSAR studies of potent inhibitors of enoyl-acyl carrier protein reductase as potential antimycobacterial agents” (Eur J Med Chem, 2014).
Converted amounts (≈) assume the structure as drawn.

Assays:
[1] = tested on: Mycobacterium tuberculosis; experiment: Antimycobacterial activity against Mycobacterium tuberculosis H37Rv after 5 days by microplate alamar blue assay; type: functional; settings: for MIC: Mycobacterium tuberculosis, H37Rv, 120 h
Outline: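 M. tuberculosis H37Rv in Middlebrook 7H9 broth; compounds serially diluted on plate at 0.2–100 […] (so in the source); isoniazid reference. Incubated 37 C, 5 days, then 1:1 alamar blue/10% Tween 80 added, further 24 h. Blue = no growth, pink = growth; MIC = lowest concentration preventing blue-to-pink change.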

[2] = tested on: A549; experiment: Cytotoxicity against human A549 cells by MTT assay; type: cell-based
[3] = tested on: Vero; experiment: Cytotoxicity against african green monkey Vero cells by MTT assay; type: cell-based; settings: Chlorocebus sabaeus

Compound	MIC [1] [µg/mL]	-logMIC [1]	IC50 [2] [µM]	IC50 [3] [µM]
Oc1cc(Cl)ccc1Oc1ccc(Cl)cc1Cl [TRICLOSAN]	10 (≈ 34.5 µM)	–	–	–
CC(=O)Nc1ccc(S(=O)(=O)N/N=C(\C)c2ccc(-n3c(C)ccc3C)cc2)cc1	0.8 (≈ 1.88 µM)	6.097	–	–
C/C(=N\NC(N)=S)c1ccc(-n2c(C)ccc2C)cc1	50 (≈ 175 µM)	4.301	–	–
C/C(=N\NC(=O)COc1ccc(C)cc1)c1ccc(-n2c(C)ccc2C)cc1	3.12 (≈ 8.32 µM)	5.505	–	–
C/C(=N\NC(=O)COc1ccccc1Cl)c1ccc(-n2c(C)ccc2C)cc1	50 (≈ 126 µM)	4.301	–	–
C/C(=N\Nc1ccc([N+](=O)[O-])cc1[N+](=O)[O-])c1ccc(-n2c(C)ccc2C)cc1	12.5 (≈ 31.8 µM)	4.903	–	–
C/C(=N\NC(=O)c1ccc(Cl)cc1)c1ccc(-n2cccc2)cc1	50 (≈ 148 µM)	4.301	–	–
C/C(=N\NC(=O)c1ccc(Br)cc1)c1ccc(-n2cccc2)cc1	50 (≈ 131 µM)	4.301	–	–
C/C(=N\NC(=O)COc1c(Cl)cc(Cl)cc1Cl)c1ccc(-n2cccc2)cc1	50 (≈ 114 µM)	4.301	–	–
C/C(=N\NC(=O)COc1ccc(O)cc1)c1ccc(-n2c(C)ccc2C)cc1	25 (≈ 66.2 µM)	4.602	–	–
C/C(=N\NC(=O)c1ccccc1Cl)c1ccc(-n2cccc2)cc1	25 (≈ 74 µM)	4.602	–	–
C/C(=N\Nc1ccc([N+](=O)[O-])cc1[N+](=O)[O-])c1ccc(-n2cccc2)cc1	12.5 (≈ 34.2 µM)	4.903	–	–
C/C(=N\NC(=O)c1ccccc1)c1ccc(-n2c(C)ccc2C)cc1	25 (≈ 75.4 µM)	4.602	–	–
C/C(=N\NC(=O)c1ccc(-n2cccc2)cc1)c1ccc(-n2cccc2)cc1	12.5 (≈ 33.9 µM)	4.903	–	–
C/C(=N\NS(=O)(=O)c1ccc(C)cc1)c1ccc(-n2c(C)ccc2C)cc1	0.4 (≈ 1.05 µM)	6.398	277	279
C/C(=N\NC(=O)COc1ccc(C)cc1)c1ccc(-n2cccc2)cc1	12.5 (≈ 36 µM)	4.903	–	–
C/C(=N\Nc1ccccc1)c1ccc(-n2cccc2)cc1	12.5 (≈ 45.4 µM)	4.903	–	–
C/C(=N\NC(=O)c1ccc(O)cc1)c1ccc(-n2cccc2)cc1	12.5 (≈ 39.1 µM)	4.903	–	–
C/C(=N\NC(=O)c1ccc(-n2cccc2)cc1)c1ccc(-n2c(C)ccc2C)cc1	50 (≈ 126 µM)	4.301	–	–
C/C(=N\NS(=O)(=O)c1ccc(C)cc1)c1ccc(-n2cccc2)cc1	0.8 (≈ 2.26 µM)	6.097	–	–
C/C(=N\NC(=O)c1ccc(-n2c(C)ccc2C)cc1)c1ccc(-n2c(C)ccc2C)cc1	25 (≈ 58.9 µM)	4.602	–	–
C/C(=N\NC(=O)COc1ccc(Cl)cc1)c1ccc(-n2c(C)ccc2C)cc1	3.12 (≈ 7.89 µM)	5.505	–	–
C/C(=N\NC(=O)c1ccccc1)c1ccc(-n2cccc2)cc1	50 (≈ 165 µM)	4.301	–	–
C/C(=N\NC(=O)c1ccc(Br)cc1)c1ccc(-n2c(C)ccc2C)cc1	25 (≈ 60.9 µM)	4.602	–	–
C/C(=N\NC(=O)c1ccccc1Cl)c1ccc(-n2c(C)ccc2C)cc1	12.5 (≈ 34.2 µM)	4.903	–	–
C/C(=N\NC(N)=O)c1ccc(-n2cccc2)cc1	100 (≈ 413 µM)	4	–	–
C/C(=N\NC(=O)COc1ccc(Br)cc1)c1ccc(-n2c(C)ccc2C)cc1	6.25 (≈ 14.2 µM)	5.204	–	–

Compound	MIC [1] [µg/mL]	-logMIC [1]	IC50 [2] [µM]	IC50 [3] [µM]
C/C(=N\NC(=O)c1ccncc1)c1ccc(-n2cccc2)cc1	50 (≈ 164 µM)	4.301	–	–
C/C(=N\NC(=O)COc1ccccc1)c1ccc(-n2cccc2)cc1	12.5 (≈ 37.5 µM)	4.903	–	–
C/C(=N\NS(=O)(=O)c1ccc(N)cc1)c1ccc(-n2c(C)ccc2C)cc1	12.5 (≈ 32.7 µM)	4.903	–	–
C/C(=N\NC(=O)COc1c(Cl)cc(Cl)cc1Cl)c1ccc(-n2c(C)ccc2C)cc1	12.5 (≈ 26.9 µM)	4.903	–	–
CC(=O)Nc1ccc(S(=O)(=O)N/N=C(\C)c2ccc(-n3cccc3)cc2)cc1	0.2 (≈ 0.504 µM)	6.699	257	263
C/C(=N\NC(=O)c1ccc(-n2c(C)ccc2C)cc1)c1ccc(-n2cccc2)cc1	25 (≈ 63.1 µM)	4.602	–	–
C/C(=N\NC(=O)c1ccc(C)cc1)c1ccc(-n2cccc2)cc1	50 (≈ 158 µM)	4.301	–	–
C/C(=N\NC(=O)c1ccc(O)cc1)c1ccc(-n2c(C)ccc2C)cc1	25 (≈ 72 µM)	4.602	–	–
NNC(=O)c1ccncc1 [ISONIAZID]	0.25 (≈ 1.82 µM)	–	> 450	> 450
C/C(=N\Nc1ccccc1)c1ccc(-n2c(C)ccc2C)cc1	25 (≈ 82.4 µM)	4.602	–	–
C/C(=N\NC(=O)c1cccnc1)c1ccc(-n2c(C)ccc2C)cc1	100 (≈ 301 µM)	4	–	–
C/C(=N\NC(=O)COc1ccccc1Cl)c1ccc(-n2cccc2)cc1	25 (≈ 68 µM)	4.602	–	–
C/C(=N\NC(=O)COc1ccccc1)c1ccc(-n2c(C)ccc2C)cc1	0.8 (≈ 2.21 µM)	6.097	–	–
C/C(=N\NC(N)=O)c1ccc(-n2c(C)ccc2C)cc1	50 (≈ 185 µM)	4.301	–	–
C/C(=N\NC(=O)COc1ccc(Br)cc1)c1ccc(-n2cccc2)cc1	50 (≈ 121 µM)	4.301	–	–
C/C(=N\NC(=O)COc1ccc(O)cc1)c1ccc(-n2cccc2)cc1	25 (≈ 71.6 µM)	4.602	–	–
C/C(=N\NC(=O)c1ccc(Cl)cc1)c1ccc(-n2c(C)ccc2C)cc1	25 (≈ 68.3 µM)	4.602	–	–
C/C(=N\NC(=O)c1ccncc1)c1ccc(-n2c(C)ccc2C)cc1	100 (≈ 301 µM)	4	–	–
C/C(=N\NC(=O)COc1cccc2ccccc12)c1ccc(-n2c(C)ccc2C)cc1	0.2 (≈ 0.486 µM)	6.699	269	277
C/C(=N\NC(=O)COc1ccc(Cl)cc1)c1ccc(-n2cccc2)cc1	12.5 (≈ 34 µM)	4.903	–	–
C/C(=N\NC(N)=S)c1ccc(-n2cccc2)cc1	50 (≈ 194 µM)	4.301	–	–
C/C(=N\NC(=O)COc1ccc2ccccc2c1)c1ccc(-n2cccc2)cc1	0.2 (≈ 0.522 µM)	6.699	247	249
C/C(=N\NC(=O)COc1ccc2ccccc2c1)c1ccc(-n2c(C)ccc2C)cc1	0.2 (≈ 0.486 µM)	6.699	260	255
C/C(=N\NC(=O)c1ccc(C)cc1)c1ccc(-n2c(C)ccc2C)cc1	25 (≈ 72.4 µM)	4.602	–	–
C/C(=N\NS(=O)(=O)c1ccc(N)cc1)c1ccc(-n2cccc2)cc1	6.25 (≈ 17.6 µM)	5.204	–	–
C/C(=N\NC(=O)COc1cccc2ccccc12)c1ccc(-n2cccc2)cc1	0.4 (≈ 1.04 µM)	6.398	243	240
C/C(=N\NC(=O)c1cccnc1)c1ccc(-n2cccc2)cc1	50 (≈ 164 µM)	4.301	–	–
